Type in all cases: functional
What all share (conditions): read-out: ED50 (the source's name)

Experiment [1] concerns Caenorhabditis elegans. The experiment is described as follows: Antinematodal activity against Caenorhabditis elegans after 24 hrs by microscopy. The procedure, abridged: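 C. elegans were grown on NG agar carrying an E. coli strain, kept at room temperature and subcultured before the assay. Worms in physiological saline were diluted to 20-25 per 48 μL, with three wells per treatment. Each well received 2 μL of 50% DMSO or 50% DMSO containing compound. Plates were covered in a humid chamber, and dead worms were counted by microscopy after 24 h.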

Experiment [2] has as its system Panagrellus redivivus. The experiment is described as follows: Antinematodal activity against Panagrellus redivivus after 24 hrs by microscopy. The procedure, abridged:
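P. redivivus were kept in aseptic liquid Basal Heme medium at room temperature and subcultured before testing. Worms were suspended in physiological saline and diluted to 20-25 per 48 μL aliquot, with triplicate wells per treatment. 2 μL of 50% DMSO, alone or with compound, was added. Plates were covered and humidified, and mortality was scored microscopically at 24 h.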

For experiment [3], the system named is Bursaphelenchus xylophilus. The experiment is described as follows: Antinematodal activity against Bursaphelenchus xylophilus after 24 hrs by microscopy. The procedure, abridged:
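B. xylophilus were grown on PDB agar carrying Botrytis cinerea, kept at room temperature and subcultured before the assay. They were diluted in physiological saline to 20-25 worms per 48 μL and dispensed into three wells per treatment. 2 μL of 50% DMSO, with or without compound, was added. Plates were covered and held in a humid chamber. Dead worms were counted microscopically at 24 h.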

Among the data in ChEMBL document CHEMBL1151267, “Nematicidal epipolysulfanyldioxopiperazines from Gliocladium roseum” (2005) are EC50 values, retold here.

Values after ≈ are worked out from the molar mass of the structure shown.

For the compound `CC[C@@]12SS[C@]3(C(=O)N1C)[C@@H](O)[C@]1([C@@]45c6ccccc6N[C@@H]4N4C(=O)[C@@]6(C)SS[C@]4(C(=O)N6C)[C@H]5O)c4ccccc4N[C@@H]1N3C2=O`, the values for the EC50 in experiment [1], in experiment [2] and in experiment [3] were 50 µg/mL (≈ 70.3 µM), 80 µg/mL (≈ 113 µM) and above 400 µg/mL, respectively.

With `CN1C(=O)[C@@]23C[C@]4([C@@]56c7ccccc7N[C@@H]5N5C(=O)[C@@]7(C)SS[C@]5(C(=O)N7C)[C@H]6O)c5ccccc5N[C@@H]4N2C(=O)[C@]1(C)SS3`, the EC50 in experiment [1] was 10 µg/mL (≈ 14.7 µM); in experiment [2], 40 µg/mL (≈ 58.7 µM); in experiment [3], above 400 µg/mL.

Turning to `CN1C(=O)[C@]23SSS[C@]1(C)C(=O)N2[C@H]1Nc2ccccc2[C@@]1([C@@]12c4ccccc4N[C@@H]1N1C(=O)[C@@]4(C)SS[C@]1(C(=O)N4C)[C@H]2O)[C@@H]3O` [GLIOCLADINE A], the EC50 was 25 µg/mL (≈ 34.3 µM) in experiment [1], 50 µg/mL (≈ 68.6 µM) in experiment [2] and above 400 µg/mL in experiment [3].

In the case of `CN1C(=O)C23SSSS[C@]1(C)C(=O)N2[C@H]1Nc2ccccc2[C@@]1([C@@]12c4ccccc4N[C@@H]1N1C(=O)[C@@]4(C)SS[C@]1(C(=O)N4C)[C@H]2O)[C@@H]3O` [GLIOCLADINE B], the figures for the EC50 in experiment [1], in experiment [2] and in experiment [3] were 30 µg/mL (≈ 39.4 µM), 25 µg/mL (≈ 32.9 µM) and above 400 µg/mL, respectively.

Take `CN1C(=O)[C@]23SS[C@]1(C)C(=O)N2[C@H]1Nc2ccccc2[C@@]1(c1c[nH]c2ccccc12)[C@@H]3O` [GLIOCLADINE C]: the EC50 in experiment [1] is 200 µg/mL (≈ 431 µM); in experiment [2] it was 250 µg/mL (≈ 538 µM); in experiment [3], above 400 µg/mL.

Regarding `CN1C(=O)[C@]23SSS[C@]1(C)C(=O)N2[C@H]1Nc2ccccc2[C@@]1(c1c[nH]c2ccccc12)[C@@H]3O` [GLIOCLADINE D], the EC50 in experiment [1] is 200 µg/mL (≈ 403 µM); in experiment [2] it was 250 µg/mL (≈ 503 µM); in experiment [3] it was above 400 µg/mL.

On to `CN1C(=O)[C@]23SSSS[C@]1(C)C(=O)N2[C@H]1Nc2ccccc2[C@@]1(c1c[nH]c2ccccc12)[C@@H]3O` [GLIOCLADINE E], for which the values for the EC50 in experiment [1], in experiment [2] and in experiment [3] were 200 µg/mL (≈ 378 µM), 250 µg/mL (≈ 473 µM) and above 400 µg/mL, respectively.

For the compound `CN1C(=O)[C@]23SS[C@@]1(C)C(=O)N2[C@H]1Nc2ccccc2[C@@]1([C@@]12c4ccccc4N[C@@H]1N1C(=O)[C@@]4(C)SS[C@]1(C(=O)N4C)[C@H]2O)[C@@H]3O` [VERTICILLIN A], the values for the EC50 in experiment [1], in experiment [2] and in experiment [3] were 30 µg/mL (≈ 43.1 µM), 80 µg/mL (≈ 115 µM) and above 400 µg/mL, respectively.
